Data: paper PMC9183947 (Molecular imaging and biology, 2021)
“Also recorded” adds a separate entry of the source. Starred links: 1 amine or outer side, 2 acyl side, 3 side chain; linkers in the order of their positions; H or OH if unused. Non-standard residues stand in square brackets, D forms with d. Residues, ends and D or L forms follow the SMILES beside them. Groups on a side chain read outwards from the residue. *: point of attachment. Acryloyl(3-(3-pyridyl),E) = O=C(/C=C/c1cccnc1)*; X2 = O=C(CN1CCCN2CCN(CCCN(CP(=O)(O)O)CC2)CC1)*; X1 = O=C(Cc1ccc(N[*:1])cc1)[*:2]; Aad = N[C@@H](CCCC(=O)O)C(=O)O; NH(2-Me-phenyl) = Cc1ccccc1N*; PEG4 = NCCOCCOCCOCCOCCC(=O)O; Ac6c = NC1(C(=O)O)CCCCC1; CO = O=C([*:1])[*:2]

Tests used:
[1] = biological target: VLA-4 (integrin α4β1) on BPRα cells (Mus musculus, UniProt P09055+Q00651); assay: Saturation binding of [64Cu]-LLP2A to BPRα cells; conditions: normalized to cellular protein, triplicate
Sequence of VLA-4 (integrin α4β1) on BPRα cells (Q00651 41-1039): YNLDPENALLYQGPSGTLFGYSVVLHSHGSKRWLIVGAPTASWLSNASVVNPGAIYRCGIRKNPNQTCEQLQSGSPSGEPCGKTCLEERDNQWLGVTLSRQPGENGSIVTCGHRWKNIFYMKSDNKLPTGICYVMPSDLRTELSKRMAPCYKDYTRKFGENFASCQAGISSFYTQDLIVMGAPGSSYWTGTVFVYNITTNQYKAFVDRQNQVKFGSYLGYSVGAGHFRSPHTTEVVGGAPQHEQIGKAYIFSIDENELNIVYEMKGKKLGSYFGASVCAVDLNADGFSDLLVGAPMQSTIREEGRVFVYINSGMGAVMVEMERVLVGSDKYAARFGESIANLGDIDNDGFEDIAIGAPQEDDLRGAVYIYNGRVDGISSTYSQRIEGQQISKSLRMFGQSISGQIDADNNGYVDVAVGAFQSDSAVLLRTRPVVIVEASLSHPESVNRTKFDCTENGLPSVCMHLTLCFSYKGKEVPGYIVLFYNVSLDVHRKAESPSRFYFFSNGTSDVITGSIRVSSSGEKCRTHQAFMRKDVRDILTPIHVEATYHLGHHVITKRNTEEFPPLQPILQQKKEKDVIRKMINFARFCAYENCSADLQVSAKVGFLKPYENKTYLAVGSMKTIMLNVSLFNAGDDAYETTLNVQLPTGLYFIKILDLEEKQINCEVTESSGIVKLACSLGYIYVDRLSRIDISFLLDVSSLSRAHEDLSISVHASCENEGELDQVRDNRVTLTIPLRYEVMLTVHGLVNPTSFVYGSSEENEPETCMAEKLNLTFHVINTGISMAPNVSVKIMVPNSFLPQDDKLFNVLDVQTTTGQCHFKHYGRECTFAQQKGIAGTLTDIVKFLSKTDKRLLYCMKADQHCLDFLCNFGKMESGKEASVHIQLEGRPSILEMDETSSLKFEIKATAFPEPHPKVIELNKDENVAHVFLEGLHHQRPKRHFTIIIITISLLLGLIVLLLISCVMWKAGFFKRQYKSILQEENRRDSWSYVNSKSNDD
Sequence of VLA-4 (integrin α4β1) on BPRα cells (P09055 21-798): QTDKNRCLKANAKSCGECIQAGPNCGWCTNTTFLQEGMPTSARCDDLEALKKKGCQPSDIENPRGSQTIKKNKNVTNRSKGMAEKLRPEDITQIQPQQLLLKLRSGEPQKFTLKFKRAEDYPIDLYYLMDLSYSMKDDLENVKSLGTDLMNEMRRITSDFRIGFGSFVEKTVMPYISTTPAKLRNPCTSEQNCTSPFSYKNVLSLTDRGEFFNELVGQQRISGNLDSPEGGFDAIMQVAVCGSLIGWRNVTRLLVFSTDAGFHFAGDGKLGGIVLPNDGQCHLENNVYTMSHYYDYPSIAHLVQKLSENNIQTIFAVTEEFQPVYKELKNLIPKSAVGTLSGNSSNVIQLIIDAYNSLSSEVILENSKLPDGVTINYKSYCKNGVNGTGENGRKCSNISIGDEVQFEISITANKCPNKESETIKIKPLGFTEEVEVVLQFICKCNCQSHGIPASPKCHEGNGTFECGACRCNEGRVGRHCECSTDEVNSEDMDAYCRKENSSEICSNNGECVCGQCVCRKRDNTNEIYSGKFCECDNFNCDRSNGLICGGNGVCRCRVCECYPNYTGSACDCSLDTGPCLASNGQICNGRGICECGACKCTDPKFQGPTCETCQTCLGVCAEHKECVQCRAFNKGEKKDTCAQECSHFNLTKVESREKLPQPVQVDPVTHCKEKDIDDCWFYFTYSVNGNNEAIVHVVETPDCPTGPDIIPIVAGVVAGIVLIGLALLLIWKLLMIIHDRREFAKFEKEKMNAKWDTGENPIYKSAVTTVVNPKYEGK

s.c. BPR and BPRα tumors = assay: PET/CT imaging of BPR and BPRα tumor models; type: in vivo, C57BL/6 mice
Outline: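 Mice bore s.c. flank tumours (5 x 10^5 cells plus Matrigel; n=9 per line, 3m/6f) and received 7.4 MBq radiotracer i.v. (57.2 MBq/nmol). Under 2% isoflurane, static 10-min PET/CT scans were taken at 4 and 24 h and reconstructed by OSEM-3D. ROIs were drawn on CT. SUV = activity concentration x body weight/injected dose. Tumour-to-muscle SUV ratios were derived.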

BPR cells (VLA-4−) [2] = assay: [64Cu]-LLP2A internalization assay, BPR cells; type: cell-based, mouse; conditions: 15 min - 4 h at 37°C
Outline: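 Cells (1 x 10^5/well, seeded 24 h) were held in DMEM/1% BSA/1 mM Mn2+. Blocked wells first had 10 μg unlabelled PEG4 peptide for 15 min at 37°C. Each well then received 0.44 MBq radiotracer (3.43 MBq/nmol) at 37°C for 15 min, 2 h or 4 h. Surface activity was stripped with 20 mM sodium acetate pH 4.0 (10 min). Lysates were γ-counted, corrected for background, block and decay, and normalised to protein; n=3.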

[3] = Biodistribution in BPRα tumor-bearing mice; type: in vivo, C57BL/6 mice; conditions: both, C57BL/6, mouse, iv, 7.4 MBq, total radioactivity
Outline: (§1)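 Male and female C57BL/6 mice (4–6 weeks old) carried s.c. right-flank tumours from 5 x 10^5 cells in an equal volume of Matrigel. They received 7.4 MBq radiotracer (57.2 MBq/nmol) via lateral tail vein and were euthanised right after 24 h imaging (n=6; 3m/3f). Tissues and tumour were weighed and γ-counted. %IA/g was decay-corrected against an injected-dose standard.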

[4] = Biodistribution in BPR tumor-bearing mice; type: in vivo, C57BL/6 mice; conditions: both, C57BL/6, mouse, iv, 7.4 MBq, total radioactivity
Outline: as §1

[5] = system: B16F10 melanoma cells (VLA-4+); conditions: previously reported; cited from earlier work
[6] = previously demonstrated, cited from earlier work
BPR cells (VLA-4−) [7] = assay: Saturation binding of [64Cu]-LLP2A to BPR cells; set-up: species or system mouse

## Cc1ccccc1NC(=O)Nc1ccc(CC(=O)N[C@@H](CCCCNC(=O)/C=C/c2cccnc2)C(=O)N[C@@H](CCCC(=O)O)C(=O)NC2(C(=O)N[C@@H](CCCCNC(=O)CCOCCOCCOCCOCCNC(=O)CN3CCCN4CCN(CCCN(CP(=O)(O)O)CC4)CC3)C(N)=O)CCCCC2)cc1 [[^64Cu]-LLP2A, [^64Cu]-CB-TE1A1P-PEG4-LLP2A, metal not drawn] ({NH(2-Me-phenyl)-CO}-[X1]K(Acryloyl(3-(3-pyridyl),E))[Aad][Ac6c]K([PEG4-X2])-NH2; N-terminus and C-terminus assumed)
[1]
  Bmax: 145 ± 8.8 fmol/mg
s.c. BPR and BPRα tumors; 4h post-injection, 7.4 MBq i.v., n=9 each, p=0.0021
  tumor uptake in BPRα relative to BPR (PET/CT): significant increase
s.c. BPR and BPRα tumors; 4h post-injection, n=9, p=0.0005
  tumor-to-muscle ratio of BPRα vs. BPR (PET/CT SUV): significantly greater
s.c. BPR and BPRα tumors; 24h post-injection, n=9
  BPRα tumor uptake (PET/CT): remained detectable
BPR cells (VLA-4−) [2]
  internalization: undetectable
[3]; bone marrow
  tissue uptake at 24 h: 1.6 ± 0.5 %ID/g
[3]; spleen
  tissue uptake at 24 h: 6 ± 1.9 %ID/g
[3]; thymus
  tissue uptake at 24 h: 4.2 ± 4 %ID/g
[3]; tumor
  tissue uptake at 24 h: 2.8 ± 0.2 %ID/g
[4]; spleen
  tissue uptake at 24 h: 8.1 ± 4.4 %ID/g
[4]; thymus
  tissue uptake at 24 h: 3.5 ± 0.9 %ID/g
[4]; tumor
  tissue uptake at 24 h: 1.7 ± 0.2 %ID/g
[5]
  Bmax: 300 ± 4.5 fmol/mg
[6]; human serum
  stability in human serum: stability in human serum
[6]
  binding of the conjugate to plasma proteins: negligible
BPR cells (VLA-4−) [7]; 1-100 nM tracer, on ice 2 h, blocked with LLP2A-PEG4
  binding to BPR cells (saturation binding): indeterminate binding; also recorded: no saturation occurs
BPR cells (VLA-4−) [7]; model fit poor, R^2=0.0002
  Bmax: not interpretable
